Data as given in PMC8159897 (Angewandte Chemie (International ed. in English), 2021).

Key:
Golgi of HeLa cells = assay: Golgi accumulation; type: cell-based; settings: pS1 10 μM, from 1 minute to 8 minutes of incubation
Procedure, shortened: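 HeLa cells first transfected 24 h with CellLight Golgi-RFP to mark the Golgi. They were then given the NBD-labelled thiophosphopeptide test compound at 10 μM and imaged live by confocal microscopy 1, 4 and 8 min after addition. Golgi-localised green (NBD) fluorescence was compared with the red Golgi-RFP signal, and the RFP stain was checked for bleed-through into the green channel.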

[1] = Critical micelle concentration; type: physicochemical; settings: self-assembly / aggregation (Figures S2, S16)
[2] = test system: alkaline phosphatase (ALP); settings: incubated with ALP (0.1 U/mL) for about 16 minutes (Figure S15)

SMILES | enhancement of fluorescence intensity at the Golgi (Golgi of HeLa cells) | critical micelle concentration (CMC) [1] [µM] | conversion ratio to dephosphorylated product [2]
O=C(CCNc1ccc([N+](=O)[O-])c2nonc12)N[C@H](Cc1ccccc1)C(=O)N[C@H](Cc1ccccc1)C(=O)NCCSP(=O)(O)O [pS1] | about 7 times | 6.0 | 
O=C(Cc1ccc2ccccc2c1)N[C@H](Cc1ccccc1)C(=O)N[C@H](Cc1ccccc1)C(=O)NCCSP(=O)(O)O [pS2] |  | 9.5 | nearly fully converted
